The values that follow come from the EternaBench riboswitch data.

In the data set the test system is MS2 coat protein. Put plainly: apparent Kd, MS2 coat protein; higher = weaker binding; RNA-MaP array; FMN 200 µM where present. The method, boiled down: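 The apparent Kd is reported as the median of filtered per-cluster binding-curve fits. To get these curves, designs transcribed by stalled E. coli RNA polymerase on Illumina sequencing-chip clusters were titrated with SNAP-549-labelled MS2 coat protein from 0.7 or 1.5 nM, doubling to 3 µM. Titrations were run without and then with constant ligand in 100 mM Tris-HCl pH 7.5, 80 mM KCl, 4 mM MgCl2, BSA, DTT, yeast tRNA and Tween-20, and green signal was normalised to red-channel RNA signal and control-cluster median Fmax.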

[1] abbreviates: designed as: OFF switch for flavin mononucleotide, no ligand.
[2] abbreviates: ligand present: flavin mononucleotide, designed as: OFF switch for flavin mononucleotide.
[3] abbreviates: designed as: ON switch for flavin mononucleotide, no ligand.
Where [4] appears, read: ligand present: flavin mononucleotide, designed as: ON switch for flavin mononucleotide.

“UAUAUAUAGGCAGGAUAUACAUGAAUAUAUAUAAUGUAGUAUGAUGUAACAUGAGGAUCACCCAUGUAGAAGGGCCAAUAUAUA”: the apparent Kd (commonly the concentration giving half-maximal binding under the conditions of the assay) by setting is: under setting [1], 36.8 nM; under setting [2], 95.2 nM.

For “GCGAUUGCGUAGAAGGUACAAUAUAUUUCAUUGUAAGGAUAUACUUACAUGAGGAUCACCCAUGUUAAUGGAAUUUGCAAUCGC”, the “apparent Kd” value runs as follows: under setting [3], 74.1 nM; under setting [4], 28.9 nM.

With “UUUUUACAUGAGGAUCACCCAUGUCAGGAUAUGCUUAUAUUUUAUUAUUUUAUUUUUUGCAGAAGGGACUAUUA”, the “apparent Kd” value by setting is: under setting [1], 91.8 nM; under setting [2], 68 nM.

As to “AAUUAUUGAUGAGGAUAUUGUGGUGAAACACGACAAGAAGGCAUUAUUCACAUGAGGAUCACCCAUGUGAGCCUGGUGCAUAUA”, the “apparent Kd” value runs as follows: under setting [1], 15.5 nM; under setting [2], 13.8 nM.

Regarding “ACAUGAGGAUCACCCAUGUAUUUAUUUGAAUCUUAAGUUACGUAGGAUAUCGUGUAUACUAUCAUCGAGAAGGACGAUGUGAUA”, the “apparent Kd” value under setting [3] was 15.4 nM and the “apparent Kd” value under setting [4] is 13.6 nM.

In the case of “CGACCCUAAACGAAAUUAUGCAGUCAGGAUAUACAUGAGGAUCACCCAUGUGCGUACCAACUCGUGUAGAAGGGACUUUUAGGG”, the “apparent Kd” value under setting [1] worked out at 24.7 nM and the “apparent Kd” value under setting [2] came out at 84.6 nM.

Regarding “AGAUCCGCAGGAUAUGUCAAUUUACACAUGAGGAUCACCCAUGUGCCUUGUGUCAGCUUGAUAGAAGGGCGGACUA”, the “apparent Kd” value under setting [1] came out at 330 nM and the “apparent Kd” value under setting [2] was found to be 575 nM.

“GGUGCACAUGAGAAGGCGAUCAUGAAACAUGAUCGAGGAUAUCAUGUAAACAUGAGGAUCACCCAUGUAUGGGAAAAGUGCACC”: the “apparent Kd” value reads like this: under setting [3], 114 nM; under setting [4], 10.9 nM.

“AGAUGGUCAGGAUAUGCGUGAAGAAUAAAACAAAUAACAACGCAGAAGGGACAUGAGGAUCACCCAUGUCAUCA”: the “apparent Kd” value reads like this: under setting [1], 21.9 nM; under setting [2], 17.3 nM.

Take “AUAUAUACAAAGUUACAUGAGGAUCACCCAUGUUUAUUGGGAAGAAGGGUAACAUUAUUAGAUGUAUAGGAUAUUUCACAAUUG”: the “apparent Kd” value runs as follows: under setting [3], 599 nM; under setting [4], 327 nM.

On to “AUUAUUAAAGUGAGGAUAUCUAGAGCUGCGGCUCUAGAGAAGGCACAUGAGGAUCACCCAUGUCUCAAUUAUUA”, for which the “apparent Kd” value by setting is: under setting [1], 18.7 nM; under setting [2], 54.4 nM.

Consider “UCUGGAGCAGGAUAUGCAUUCGUGCUUCGGCACGUAAGGUCACAUGAGGAUCACCCAUGUAGAAGGGCUCCAGA”, for which the “apparent Kd” value was 19.2 nM under setting [1] and 34 nM under setting [2].

Consider “AAACACGGACAUGAGGAUCACCCAUGUGGCGAAAGCCUAGGGAGAAGGCAGUAUGCAAAGCAUUCUGAGGAUAUUCAUACCGUG”, for which the “apparent Kd” value is 160 nM under setting [3] and 13.4 nM under setting [4].

Turning to “AAGAUGUAAGGAUAUGCUGCUCGUCACAAAAGUGAUGAGUAGCAGAAGGUACAUGAGGAUCACCCAUGUAGAGA”, the “apparent Kd” value worked out at 31.4 nM under setting [1] and 55.7 nM under setting [2].

Consider “GUCGAUCACCAGAAGGACAUGAGGAUCACCCAUGUAGGAUAUGGGUAAGACGUCACAUUGGCGUGCAAACGUUUGCGUUCGUAC”, for which the “apparent Kd” value came out at 11.9 nM under setting [3] and 6.42 nM under setting [4].

With “AAUGUACGAGGAUAUACAUAGAUACAGAUACAUGUAGACGUACAUGAGGAUCACCCAUGUAGAAGGCGUACAUA”, the “apparent Kd” value was 178 nM under setting [1] and 73.8 nM under setting [2].

With “GGGUACAUCGGAGGAUAUCAUGUAGACACAUGAGGAUCACCCAUGUCGAUGGAGACAUCGGAGAUUGAGAAGGCCGAUGUACCG”, the “apparent Kd” value runs as follows: under setting [3], 435 nM; under setting [4], 23.9 nM.

As to “GUUGGGUGUCAUGUCGCACAUGAGGAUCACCCAUGUAGGAGGUAGGAUAUCCACGAGUAACAAGAGGAGAAGGGCCGUUAGCGU”, the “apparent Kd” value runs as follows: under setting [1], 27.9 nM; under setting [2], 33.6 nM.

“AGUGACGACACAGGAUAUGCUGGACUUUGUCCAGCAGAAGGGUGUUAACAUGAGGAUCACCCAUGUAUCGUCACCAAAUUUAAU”: the “apparent Kd” value reads like this: under setting [3], 628 nM; under setting [4], 34.1 nM.

With “AUUAAACAUGAGGAUCACCCAUGUCAACAAAGUCGAGGAUAUGGGCAAAUAAAUUAAGAACCAGAAGGCGAAUAAU”, the “apparent Kd” value by setting is: under setting [3], 435 nM; under setting [4], 40.5 nM.

For “UUUUAACAUGAGGAUCACCCAUGUGAGGAUAUCGAAUUUUUUAUUAAUAUUAAUAAAACGAGAAGGCACAUUUU”, the “apparent Kd” value reads like this: under setting [1], 63.1 nM; under setting [2], 70.2 nM.

As to “AGCUGGUGACAGCAAGAAACUUCACAUGAGGAUCACCCAUGUAGAAGGCUGUACGGUUACCGUACAGAGGAUAUACAUUGAAGU”, the “apparent Kd” value was found to be 7.16 nM under setting [1] and 13.3 nM under setting [2].

Consider “UUUAUUUUUAGAGGAUAUAUUGUGUGUGAGAGAAUAGAAGGCUAAACAUACAUACAUAACAUGAGGAUCACCCAUGUCCAUGUU”, for which the “apparent Kd” value came out at 69.2 nM under setting [3] and 54.9 nM under setting [4].

On to “UUUAGUUUAGGAUAUGUAGACAUUAACAUGAGGAUCACCCAUGUAGAUCCUGAAUUGACUACAGAAGGAAGCAUUU”, for which the “apparent Kd” value reads like this: under setting [1], 248 nM; under setting [2], 446 nM.

As to “CUUUUGUGAGGAUAUCAGUAGUAUAAAAUUAAAAUUACUACUGAGAAGGCACAUGAGGAUCACCCAUGUUCCUC”, the “apparent Kd” value is, setting by setting: under setting [1], 35.2 nM; under setting [2], 201 nM.

Consider “CGCUAAGAUGGGUCUAAUGGACCAUAGGAUAUGCUUGUACAUGAGGAUCACCCAUGUAAUAUUGUGCAGAAGGGUGGAUUUGCG”, for which the “apparent Kd” value reads like this: under setting [3], 26.4 nM; under setting [4], 19.6 nM.

Turning to “GCCGUUAAAGGAUAUACAUGAGGAUCACCCAUGUCGGUAUAAAAUUUACCGCCUCCCUGUAGAAGGUUAAGGCA”, the “apparent Kd” value under setting [1] is 15.6 nM and the “apparent Kd” value under setting [2] worked out at 19.8 nM.

As for “UGUUAUUAGACAGGAUAUUGAAUGUUAAGUAUUAACAUGAGGAUCACCCAUGUAUUUGAUUGGUACAAGAAGGGUCAUGUUUGU”, the “apparent Kd” value was determined as 323 nM under setting [3] and 659 nM under setting [4].

For “GUCGGGUCUCACGCGUCGGUCCACAUGAGGAUCACCCAUGUCAAGGAUAUAGCGUCUUCCGGGCGUUAGAAGGUGGCCAUUGGU”, the “apparent Kd” value under setting [1] worked out at 26.6 nM and the “apparent Kd” value under setting [2] is 61 nM.

Turning to “AUGUACCUAGGAUAUACAUGAGGAUCACCCAUGUUCCGGGUGCAAUCAAGUUAAUAUUGUAGAAGGAGGUGAAA”, the “apparent Kd” value reads like this: under setting [1], 17 nM; under setting [2], 31.8 nM.

Regarding “AGUUAAUGCACAUGAGGAUCACCCAUGUCACUUUAUAGAAGACAGGAUAUGCAUGCCAUCAAUGUGCAGAAGGGUCAUCACCGA”, the “apparent Kd” value under setting [3] was 81 nM and the “apparent Kd” value under setting [4] was found to be 195 nM.

Take “UGAACUCAUGUAGGAUAUGCAUGGCGAAGCUACGCAGAAGGACAUGAGGAUCACCCAUGUUCUAGCGUCUGAGUACAGAUGCAA”: the “apparent Kd” value was found to be 148 nM under setting [1] and 118 nM under setting [2].

For the sequence “UUCGUGUAAGGAUAUACGACCCAUCCCAUUGGGAUGGGCACGUAGAAGGUACAUGAGGAUCACCCAUGUGCUCC”, the “apparent Kd” value worked out at 26.8 nM under setting [1] and 167 nM under setting [2].

Regarding “AUAUGAGCUAUGGAGGAUAUCCAUAACAAGACAUGAGGAUCACCCAUGUAAUCAAAACAAUAAUGGGAGAAGGCCAUAGCUCAAU”, the “apparent Kd” value under setting [3] came to 67.8 nM and the “apparent Kd” value under setting [4] stood at 76.5 nM.

As for “ACCGUGUCAGGAUAUCCUGCUGUGCGGAAUCUGUAUUCACGGGAGAAGGGACAUGAGGAUCACCCAUGUUUGAG”, the “apparent Kd” value is, setting by setting: under setting [1], 19.6 nM; under setting [2], 18.6 nM.

As for “AUAAUUUUAUAUAUCUUUUUAAUCAGAAGGCAUAACAUGAGGAUCACCCAUGUAUAUUAUAGUUAUGAGGAUAUGAUUUGGUUA”, the “apparent Kd” value runs as follows: under setting [1], 8.94 nM; under setting [2], 11.3 nM.

As for “GGUCGGAGCAGAGGAUAUUACAUGAGGAUCACCCAUGUAUGAACCAAUAGCUGGAAACAGCAAUGUAAGAAGGCUGCUCCGACA”, the “apparent Kd” value reads like this: under setting [1], 13.5 nM; under setting [2], 173 nM.

As to “GUCGACCUAUUCGUCAGACUCUCACAGGAUAUACGAUACACAUGAGGAUCACCCAUGUAGAUAACGUAGAAGGGUGAUUCCGGU”, the “apparent Kd” value was 66.7 nM under setting [3] and 27.7 nM under setting [4].

On to “AAACAUGUCCGAGGAUAUCUGAGAUCAUUUUCAAGAGAAGGCGGACAUGAGGAUCACCCAUGUCUCUCCUCAUCAACUCCAAAU”, for which the “apparent Kd” value worked out at 18.8 nM under setting [1] and 136 nM under setting [2].

Turning to “GUACUGCCCACAGAUAACUUAGCCAGAAGGGUCUACAUGAGGAUCACCCAUGUGGUCCAAAGUGGACAGGAUAUGGAAACGGUU”, the “apparent Kd” value worked out at 68.4 nM under setting [1] and 40.9 nM under setting [2].

As to “GUGCACACUCGAGGAUAUCGGAGUUUUUUUCUUCGAGAAGGCGAUUCGUGCCGUGUUAUUUUGGACAUGAGGAUCACCCAUGUG”, the “apparent Kd” value turned out to be 79.9 nM under setting [3] and 34.4 nM under setting [4].

With “UAUAUUAUUAUAGGAUAUGGAUAUGAUGCAUAUCCAGAAGGGUGAUUAUAAUAUAUUCUGUACAUGAGGAUCACCCAUGUUUAU”, the “apparent Kd” value is, setting by setting: under setting [3], 258 nM; under setting [4], 75.9 nM.

As to “CGCUCAAGAGAGAAGGAUAGAGUCAGAAGGCGUUACAUGAGGAUCACCCAUGUUUUGUAUAGUAACGAGGAUAUGAAAUGAGCG”, the “apparent Kd” value reads like this: under setting [1], 19.7 nM; under setting [2], 15 nM.

With “AUAGUGCGCGAGAAGGACGUACCACAUGUUGAUCACCGAUAUAAGGAACGUAGGAUAUUGCACAUGAGGAUCACCCAUGUGGAU”, the “apparent Kd” value under setting [3] was found to be 16.6 nM and the “apparent Kd” value under setting [4] worked out at 21.3 nM.

Turning to “AAUUUACAGCUAGGAUAUACAUGAGGAUCACCCAUGUAAUGAUAGGAUCUUAUGAUCGUAUCAGUGUAGAAGGAGCAAAUAAGA”, the “apparent Kd” value is 9.39 nM under setting [1] and 8.81 nM under setting [2].

Turning to “UGGUGACGUUUCUUCUCGACAUGAGGAUCACCCAUGUAGACAGAGGAUAUCCGAGUUGCCAAUAAGGAGAAGGCUGACUGCGAA”, the “apparent Kd” value under setting [1] is 6.61 nM and the “apparent Kd” value under setting [2] is 10.2 nM.

As to “AUUGUAAUGUCAGGAUAUAUUAUUUUUUACAUAGUAGAAGGGAUAAUUAUACUCAUGUACAUGAGGAUCACCCAUGUUAAAUAU”, the “apparent Kd” value under setting [3] came out at 58.8 nM and the “apparent Kd” value under setting [4] was found to be 24.8 nM.

Consider “CGCUACGUUUCGUAGCAGUGUCAUCGAGAAGGCCCUGACAUGAGGAUCACCCAUGUUGUUACAUGGGAGGAUAUCGAUGAUACG”, for which the “apparent Kd” value is, setting by setting: under setting [3], 13 nM; under setting [4], 5.4 nM.
